What was measured:
[1] = tested on: Radical scavenging activity; assay: Antioxidant activity assessed as DPPH radical scavenging activity after 30 mins; format: functional
Summary of the method: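 Test samples in DMSO mixed with 300 µM ethanolic DPPH, incubated 37 °C for 30 min, absorbance read at 515 nm. Final test concentrations typically 1-50 µg/mL. Percent inhibition relative to DMSO-treated control; IC50 = concentration scavenging 50% of DPPH radicals.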

[2] = tested on: HCT-116; assay: Cytotoxicity against human HCT116 cells after 72 hrs by MTT assay; format: functional, cell-based; settings: HCT-116, 72 h
Summary of the method: (§1)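 Human colon cancer cells kept in DMEM with 10% FBS, 5% CO2, 37 °C, no antibiotics. About 3.0 × 10^4 cells per well, grown to 40% confluence, then exposed to compounds in DMSO for 72 h. MTT (5 mg/mL stock) added 4 h, formazan solubilized, absorbance at 570 nm. Octuplicate wells, mean and SD; IC50 by linear regression.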

[3] = tested on: SW480; assay: Cytotoxicity against human SW480 cells after 72 hrs by MTT assay; format: functional, cell-based; settings: SW480, 72 h; summary of the method: as §1

| IC50 [1] [µM] | SMILES | IC50 [2] [µM] | IC50 [3] [µM] |
| --- | --- | --- | --- |
| 39.5 | O=C(/C=C/c1ccc(O)c(O)c1)O[C@@H]1C[C@](O)(C(=O)O)C[C@@H](O)[C@H]1O [CHLOROGENIC ACID] | 367 | 353 |
| – | O=C(O[C@@H]1Cc2c(O)cc(O)cc2O[C@@H]1c1cc(O)c(O)c(O)c1)c1cc(O)c(O)c(O)c1 [EPIGALOCATECHIN GALLATE] | 161 | 195 |
| 12.9 | COC(=O)[C@]1(O)C[C@@H](O)[C@@H](OC(=O)c2cc(O)c(O)c(O)c2)[C@H](OC(=O)/C=C/c2ccc(O)c(O)c2)C1 | 190 | 160 |
| 23.5 | O=C(/C=C/c1ccc(O)c(O)c1)O[C@@H]1C[C@](O)(C(=O)O)C[C@@H](O)[C@H]1OC(=O)c1cc(O)c(O)c(O)c1 | 154 | 134 |
